# From ChEMBL document CHEMBL1833842, “1,3-Dihydro-2H-indol-2-ones derivatives: design, synthesis, in vitro antibacterial, antifungal and antitubercular study” (2011)
# Columns and labels:
# Aspergillus clavatus = test: Antifungal activity against 10^8 CFU/mL Aspergillus clavatus MTCC 1323 by broth microdilution method; assay type: functional
# How it was run: (§1)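 Fungal MTCC cultures came from IMTECH Chandigarh. Mueller-Hinton broth served as growth and dilution medium, with DMSO as diluent. Inoculum was set to 10⁸ CFU/mL by turbidity. Serial dilutions from a 2000 stock gave a primary screen at 500, 250 and 125, followed by a secondary dilution series for actives. MIC was the lowest concentration inhibiting growth.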
# Bacillus subtilis = test: Antibacterial activity against 10^8 CFU/mL Bacillus subtilis MTCC 441 by broth microdilution method; assay type: functional
# How it was run: (§2)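 MTCC bacterial strains from IMTECH Chandigarh were grown in Mueller-Hinton broth, which was also used to dilute the compounds. Inoculum was turbidity-adjusted to 10⁸ CFU/mL, and DMSO served as diluent. Compounds from a 2000 stock were screened first at 500, 250 and 125; actives were retested in a second dilution series. Tubes were incubated overnight at 37 °C, and MIC was the lowest concentration with no visible growth. Clear tubes were subcultured overnight at 37 °C to tell bacteriostatic from bactericidal.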
# Klebsiella pneumoniae = test: Antibacterial activity against 10^8 CFU/mL Klebsiella pneumoniae MTCC 109 by broth microdilution method; assay type: functional; how it was run: as §2
# Pseudomonas aeruginosa = test: Antibacterial activity against 10^8 CFU/mL Pseudomonas aeruginosa MTCC 1688 by broth microdilution method; assay type: functional; how it was run: as §2
# Salmonella typhi = test: Antibacterial activity against 10^8 CFU/mL Salmonella typhi MTCC 98 by broth microdilution method; assay type: functional, Salmonella enterica subsp. enterica serovar Typhi
# How it was run: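 Broth microdilution in Mueller-Hinton broth with MTCC strains, inoculum adjusted by turbidity to 10⁸ CFU/mL. Compounds were diluted from DMSO. Primary screen used 500, 250 and 125 concentrations, and actives were serially diluted further. Tubes were incubated overnight at 37 °C. MIC was the lowest concentration with no visible growth. Clear tubes were subcultured overnight at 37 °C to judge bacteriostatic versus bactericidal.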
# Escherichia coli = test: Antibacterial activity against 10^8 CFU/mL Escherichia coli MTCC 443 by broth microdilution method; assay type: functional; how it was run: as §2
# [1] = test system: Mycobacterium tuberculosis; test: Antituberculosis activity against 5 x 10^4 inoculum per tube Mycobacterium tuberculosis H37Rv after 24 hrs by Lowenstein-Jensen method; assay type: functional
# How it was run: (§3)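 Conventional Lowenstein-Jensen method. Compound dilutions were made from a DMSO stock and added to liquid L-J medium, which was sterilized by inspissation. Tubes were incubated 24 h at 37 °C, then streaked with H37Rv (5 × 10⁴ bacilli per tube) harvested into 0.85% saline. Growth was checked at 12, 22 and 28 days at 37 °C against medium-only controls. MIC was the concentration giving no colonies or <20 colonies.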
# [2] = test system: Mycobacterium tuberculosis; test: Antituberculosis activity against 5 x 10^4 bacilli per tube Mycobacterium tuberculosis H37Rv assessed as growth inhibition at 62.5 ug/mL incubated for 24 hrs measured after 28 days; assay type: functional; details: read-out: GI; how it was run: as §3
# Aspergillus niger = test: Antifungal activity against 10^8 CFU/mL Aspergillus niger MTCC 282 by broth microdilution method; assay type: functional; how it was run: as §1
# Candida albicans = test: Antifungal activity against 10^8 CFU/mL Candida albicans MTCC 227 by broth microdilution method; assay type: functional; how it was run: as §1
# Staphylococcus aureus = test: Antibacterial activity against 10^8 CFU/mL Staphylococcus aureus MTCC 96 by broth microdilution method; assay type: functional; how it was run: as §2
# Streptococcus pyogenes = test: Antibacterial activity against 10^8 CFU/mL Streptococcus pyogenes MTCC 442 by broth microdilution method; assay type: functional; how it was run: as §2
# [3] = test system: Mycobacterium tuberculosis; test: Antituberculosis activity against 5 x 10^4 bacilli per tube Mycobacterium tuberculosis H37Rv assessed as growth inhibition at 1000 ug/mL incubated for 24 hrs measured after 28 days; assay type: functional; details: read-out: GI; how it was run: as §3
# [4] = test system: Mycobacterium tuberculosis; test: Antituberculosis activity against 5 x 10^4 bacilli per tube Mycobacterium tuberculosis H37Rv assessed as growth inhibition at 250 ug/mL incubated for 24 hrs measured after 28 days; assay type: functional; details: read-out: GI; how it was run: as §3
# [5] = test system: Mycobacterium tuberculosis; test: Antituberculosis activity against 5 x 10^4 bacilli per tube Mycobacterium tuberculosis H37Rv assessed as growth inhibition at 0.20 ug/mL incubated for 24 hrs measured after 28 days; assay type: functional; details: read-out: GI; how it was run: as §3
Compound,MIC (Aspergillus clavatus),MIC99 (Bacillus subtilis),MIC99 (Klebsiella pneumoniae),MIC99 (Pseudomonas aeruginosa),MIC99 (Salmonella typhi; Salmonella enterica),MIC99 (Escherichia coli),MIC [1],inhibition of growth at 62.5 µg/mL [2],MIC (Aspergillus niger),MIC (Candida albicans),MIC99 (Staphylococcus aureus),MIC99 (Streptococcus pyogenes),inhibition of growth at 1000 µg/mL [3],MIC99 (Salmonella typhi; Salmonella enterica subsp. enterica serovar Typhi),inhibition of growth at 250 µg/mL [4],inhibition of growth at 0.2 µg/mL [5]
CC1=C(c2nnc(/N=C3\C(=O)Nc4ccc([N+](=O)[O-])cc43)s2)C(c2ccccc2)NC(=O)N1 (configuration not stated),500 µg/mL,200 µg/mL,200 µg/mL,100 µg/mL,200 µg/mL,62.5 µg/mL,62.5 µg/mL,99%,250 µg/mL,250 µg/mL,200 µg/mL,250 µg/mL,,,,
NYSTATIN,100 µg/mL,,,,,,,,100 µg/mL,100 µg/mL,,,,,,
CC1=C(c2nnc(/N=C3\C(=O)Nc4ccccc43)s2)C(c2ccccc2)NC(=O)N1 (configuration not stated),250 µg/mL,500 µg/mL,250 µg/mL,250 µg/mL,250 µg/mL,500 µg/mL,1000 µg/mL,,250 µg/mL,250 µg/mL,500 µg/mL,500 µg/mL,98%,,,
GENTAMICIN,,0.5 µg/mL,0.05 µg/mL,1 µg/mL,,0.05 µg/mL,,,,,0.25 µg/mL,0.5 µg/mL,,1 µg/mL,,
O=C(N[C@H](CO)[C@H](O)c1ccc([N+](=O)[O-])cc1)C(Cl)Cl [CHLORAMPHENICOL],,50 µg/mL,50 µg/mL,50 µg/mL,50 µg/mL,50 µg/mL,,,,,50 µg/mL,50 µg/mL,,,,
CC1=C(c2nnc(/N=C3\C(=O)Nc4ccc(Br)cc43)s2)C(c2ccccc2)NC(=S)N1 (configuration not stated),500 µg/mL,100 µg/mL,200 µg/mL,200 µg/mL,250 µg/mL,200 µg/mL,250 µg/mL,,500 µg/mL,500 µg/mL,100 µg/mL,100 µg/mL,,,98%,
COC1=CC(=O)C[C@@H](C)[C@]12Oc1c(Cl)c(OC)cc(OC)c1C2=O [GRISEOFULVIN],100 µg/mL,,,,,,,,100 µg/mL,500 µg/mL,,,,,,
NNC(=O)c1ccncc1 [ISONIAZID],,,,,,,0.2 µg/mL,,,,,,,,,99%
CCn1cc(C(=O)O)c(=O)c2cc(F)c(N3CCNCC3)cc21 [NORFLOXACIN],,10 µg/mL,10 µg/mL,10 µg/mL,10 µg/mL,10 µg/mL,,,,,10 µg/mL,10 µg/mL,,,,
CC1(C)S[C@@H]2[C@H](NC(=O)[C@H](N)c3ccccc3)C(=O)N2[C@H]1C(=O)O [AMPICILLIN],,100 µg/mL,100 µg/mL,100 µg/mL,100 µg/mL,100 µg/mL,,,,,250 µg/mL,100 µg/mL,,,,
